Screening data from PubChem.
hERG rescue: hERG (human) protection from proarrhythmic block; Q12809; CHO-hERG, FluxOR thallium flux, dofetilide IC70 present; activation (rescue from dofetilide block), less the hit threshold, % at 10 µM; hit rate 0.51% among 310,000;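 active means activation above the mean of controls blocked by dofetilide plus 5 SD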;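 further: thallium influx through hERG after potassium depolarization seen as dye fluorescence rise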
KCNQ1 act: potentiates or activates the human KCNQ1 potassium channel. P51787. CHO-K1 KCNQ1, thallium flux FluxOR fluorescence; stronger effect = higher value. B-score at 10 µM. hit rate 0.35% among 310,000. AID 2648;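 active means fluorescence ratio B-score, a plate-corrected score, at least three library SD, with initial intensity B-score within 5 SD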
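System: Stable KCNQ1 CHO-K1 line | Incubation: 90 min dye loading and 20 min compound exposure, both at room temperature | Measure: Ratio B score | Medium: Assay buffer for compound exposure, DMSO matched across wells | Compound dosing: Single-concentration screen | Probe or stimulus: K+/Tl+ depolarizing stimulus | Measured by: Kinetic FluxOR fluorescence, 10 s baseline plus 110 s post-stimulus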
Cl transport mod: modulators of human KCC2 chloride dependent transport; hit rate 2.2% among 190,000; AID 1456; B-score of Tl+ flux slope (higher = more flux/activation; lower = inhibition) at 10 µM; KCC2 cells, thallium flux FluoZin-2 fluorescence; Q9H2X9;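 active means thallium flux slope and its plate-corrected score both differing from the plate sample mean at a set confidence after two filtering rounds, in either direction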;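 further: slope of fluorescence scaled to starting intensity during 10 to 20 s after thallium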
Target sequence (Q9H2X9 whole entry, looked up): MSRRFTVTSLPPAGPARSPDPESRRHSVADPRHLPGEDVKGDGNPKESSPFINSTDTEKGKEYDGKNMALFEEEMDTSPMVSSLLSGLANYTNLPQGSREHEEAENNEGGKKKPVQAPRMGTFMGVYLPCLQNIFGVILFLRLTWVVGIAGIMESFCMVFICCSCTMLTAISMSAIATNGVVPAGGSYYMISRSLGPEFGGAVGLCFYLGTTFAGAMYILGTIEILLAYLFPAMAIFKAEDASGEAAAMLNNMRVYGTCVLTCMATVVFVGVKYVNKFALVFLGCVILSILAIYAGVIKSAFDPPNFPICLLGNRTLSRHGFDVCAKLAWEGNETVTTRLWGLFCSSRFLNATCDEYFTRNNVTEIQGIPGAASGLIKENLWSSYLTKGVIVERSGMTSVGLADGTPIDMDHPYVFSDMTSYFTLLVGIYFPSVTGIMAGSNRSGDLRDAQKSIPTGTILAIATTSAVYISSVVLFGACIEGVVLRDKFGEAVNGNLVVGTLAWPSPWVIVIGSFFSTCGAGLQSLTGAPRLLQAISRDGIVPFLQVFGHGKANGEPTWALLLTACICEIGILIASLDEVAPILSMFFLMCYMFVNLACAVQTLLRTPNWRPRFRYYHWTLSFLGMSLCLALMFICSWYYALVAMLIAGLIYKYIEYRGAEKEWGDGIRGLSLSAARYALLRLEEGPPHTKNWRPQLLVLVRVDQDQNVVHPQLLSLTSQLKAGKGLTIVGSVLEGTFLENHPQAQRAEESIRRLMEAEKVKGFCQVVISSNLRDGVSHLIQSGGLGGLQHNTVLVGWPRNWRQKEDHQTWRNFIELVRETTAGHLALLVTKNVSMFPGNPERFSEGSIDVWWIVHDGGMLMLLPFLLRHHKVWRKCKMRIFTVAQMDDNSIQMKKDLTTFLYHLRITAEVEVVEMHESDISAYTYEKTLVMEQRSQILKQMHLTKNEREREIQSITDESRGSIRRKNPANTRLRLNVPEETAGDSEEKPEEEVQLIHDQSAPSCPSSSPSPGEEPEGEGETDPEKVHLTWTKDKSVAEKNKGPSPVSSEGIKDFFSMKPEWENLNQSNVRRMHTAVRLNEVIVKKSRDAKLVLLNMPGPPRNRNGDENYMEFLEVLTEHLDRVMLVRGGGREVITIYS
KCNK3 inh: human KCNK3 channel inhibition, primary screen | CHO-KCNK3 thallium flux, FluxOR fluorescence; stronger effect = lower value | B-score at 10 µM | hit rate 0.84% among 340,000 | AID 602410;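 active means B-score under library mean minus 4 SD, starting fluorescence ratio at most library mean plus 5 SD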;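 further: more negative B-score means stronger inhibition of thallium flux through KCNK3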
KCNK9 inh: inhibitors of human KCNK9 two-pore domain potassium channel. hit rate 1.2% among 310,000. Q9NPC2. HEK293 KCNK9, FluxOR thallium flux fluorescence; stronger effect = lower value. AID 488922. B-score at 10 µM;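 active means ratio B-score over 3 SD below the library mean, with starting fluorescence within 5 SD of its mean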;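 further: negative B-score means less thallium flux so channel inhibition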
KCNQ1 block: human KCNQ1 channel inhibition; P51787; CHO-K1 KCNQ1, FluxOR thallium flux fluorescence; stronger effect = higher value; B-score at 10 µM; hit rate 1.3% among 310,000;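 active means compounds whose thallium flux B-score, printed positive for inhibition, exceeds three library SD while starting fluorescence stays within three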;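 further: channel opened by potassium depolarization with thallium stimulus after 20 min compound exposure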
Active calls of the source: *; i = inactive; · = not tested or not shown. In the library only some 4.1% were active in any assay of this set; here they are far more common.

SMILES | hERG rescue | KCNQ1 act | Cl transport mod | KCNK3 inh | KCNK9 inh | KCNQ1 block
COc1ccc(C(=O)C/C(=C\C(=O)c2ccc(C)cc2)c2ccccc2)cc1 | -13.5 | i | -0.128 | i | i | 6*
O=C(Cc1ccccc1)N/N=C/c1ccc2cccc(O)c2n1 | 9.4* | i | 0.359 | i | i | i
Cc1ccc(Cl)cc1-n1c(SCC(=O)NCCC2=CCCCC2)nc2n[nH]c(C)c2c1=N | -12.3 | i | · | i | -7.23* | i
NC(=O)N/N=C/c1ccc2cccc(OCc3ccccc3)c2n1 | -8.0 | i | 0.15 | i | i | i
COc1cccc(NC(=O)c2cc3cccc(OC)c3o/c2=N\O)c1 | -9.4 | i | · | · | i | 7*
CCOC(=O)N1CCN(C(=O)/C=C/c2ccc(OC)cc2)CC1 | 10.1* | i | · | i | i | i
CC1CCc2c(sc3ncnc(SC(C)C(=O)NCC4CCCO4)c23)C1 (stereo not given) | -11.9 | i | · | i | i | i
COc1ccc(OC)c(CCNC(=O)CCC(=O)N2CCOc3ccc(C)cc32)c1 | -11.3 | i | · | i | i | i
COC(=O)c1c(CSc2ccc(C)c(C)c2)noc1C(=O)NCc1ccc(OC)cc1 | -9.0 | i | 0.204 | i | i | i
S=C(NNC(=S)Nc1ccccc1)Nc1ccccc1 | -2.6 | i | · | i | i | i
COCCCNC(=O)c1ccc2c3c(onc13)-c1ccccc1C2=O | -55.6 | i | i | i | i | 10*
COc1ccccc1NC(=O)C(=O)NNC(=O)COc1ccc2ccccc2c1 | 55.6* | 84* | · | i | i | i
O=C1Nc2ccccc2/C1=C/c1cnc(-c2ccccc2)[nH]1 | -5.0 | i | 0.798 | i | -6.62* | i
CCCc1ccc(-c2ccc(C(=O)O)cc2)nc1 | 5.9* | i | -0.558 | i | i | i
COc1cccc(C(=O)Nc2ccc(-c3nc4ccccc4o3)c(O)c2)c1 | -6.3 | i | · | i | i | i
Cc1c(C(Nc2ccccn2)c2ccc(Cl)cc2)c(=O)n(-c2ccccc2)n1C (stereo not given) | -17.0 | i | -0.0897 | i | -6.62* | i
COc1ccccc1N1N=C(c2ccc([N+](=O)[O-])cc2)CC1c1ccccc1 (stereo not given) | -14.2 | i | · | i | i | 12*
CSCCNC(C)=O | 5.5* | i | -0.3 | · | i | i
COc1ccccc1NC(C)C(=O)N/N=C/c1ccccc1OCc1cccc(Br)c1 (stereo not given) | -5.9 | i | 0.29 | i | -7.3* | i
O=C(CN1C(=O)C(=O)N(C2CCCC2)C1=O)Nc1ccccc1OC(F)F | · | · | · | i | · | ·
Cc1cc(N2CCN(c3cccc(C)c3C)CC2)nc(-c2ccccc2)n1 | -6.7 | i | 0.0102 | i | -6.57* | i
Cn1c(=O)c2c(ncn2CCC(=O)N/N=C/c2ccccc2)n(C)c1=O | -4.8 | i | 1.69 | i | i | i
Cc1cc(C)c(C)c(S(=O)(=O)N2CCN(c3ncnc4ccccc34)CC2)c1C | · | · | · | -10.1* | · | ·
COc1ccc2c(c1)C(=O)C1NC(=O)NC(=O)C1(Br)N2 (stereo not given) | · | · | · | i | · | ·
N#C/C=C1/NC(=O)c2ccccc2S1 | -3.6 | i | 18.9* | i | i | i
SMILES | hERG rescue | KCNQ1 act | Cl transport mod | KCNK3 inh | KCNK9 inh | KCNQ1 block
Cc1ccccc1NC(=O)COc1ccccc1C | 0.9 | i | · | i | i | i
CC(C)c1ccc(CNc2ccc([N+](=O)[O-])cn2)cc1 | -11.5 | i | 0.9 | i | i | 7*
O=C1NC[C@H](Cc2ccccc2)N(CC2CCN(CCc3ccc(-c4ccccc4)cc3)CC2)C1=O | · | · | · | i | · | ·
COc1ccc(Cl)cc1Nc1nc(-c2sc(NC(=O)C(C)(C)C)nc2C)cs1 | -5.3 | i | -0.0321 | i | i | i
C=CCNC(=O)c1onc(CS(=O)(=O)c2cc(C)cc(C)c2)c1C(=O)NCC=C | -5.3 | i | · | i | i | i
CCOc1ccc(Br)cc1S(=O)(=O)NC1CCCC1 | · | · | · | i | · | ·
CN(c1ccccc1)S(=O)(=O)c1cccc(NC(=O)CSc2nccc(=O)[nH]2)c1 | · | · | · | -9.8* | · | ·
Nc1cc2c(cc1[N+](=O)[O-])OCCOCCOCCO2 | 6.4* | i | · | i | i | i
CCN(CC(=O)Nc1c(F)cccc1F)C(=O)c1ccc(C(F)(F)F)cc1 | -1.4 | i | · | i | -7.89* | i
CCOc1ccc(OCCCC(=O)N(CC)CC(=O)Nc2c(F)cccc2F)cc1 | · | · | · | i | · | ·
Cc1c(NC(=O)c2ccc([N+](=O)[O-])o2)cccc1-c1nc2ncccc2o1 | -13.5 | i | · | i | i | i
COc1ccc(CNC(=O)C2CCN(c3nc(-c4ccccc4)nc4c3CCC4)CC2)cc1 | -10.8 | i | · | i | i | i
O=S(=O)(Nc1ccccc1N1CCOCC1)c1ccccc1C(F)(F)F | · | · | · | -10.3* | · | ·
COC(=O)COc1ccc(S(=O)(=O)Nc2ccc3c(c2)OCO3)cc1 | -12.9 | i | · | i | i | i
CCCCCCCCC1=NCCc2c1[nH]c1ccccc21 | -23.3 | i | · | i | i | 8*
COc1ccc(N(CC(=O)NCc2ccc(C)cc2)S(=O)(=O)c2c(C)[nH]c(=O)[nH]c2=O)cc1 | -3.7 | i | · | i | i | i
COc1cccc(CN(C)CC(=O)Nc2ccccc2N2CCOCC2)c1OC | 5.1* | i | -0.176 | i | i | i
CCOC(=O)CN1C(c2ccccc2O)Nc2ccc(Br)cc2C1c1ccccc1 (stereo not given) | -6.8 | i | 0.537 | i | -7.38* | i
CCOC(=O)/C(=N/Nc1ccc(Br)cc1)N1CC(C)OC(C)C1 (stereo not given) | · | · | · | -8.72* | · | ·
Cc1ccc(-c2cn3nc(-c4ccccc4)c(-c4ccccc4)nc3n2)cc1 | -27.1 | i | i | i | i | i
N#Cc1ccccc1OCC(=O)NCc1ccccc1CN1CCCC1 | · | · | · | i | · | ·
O=c1c2ccccc2nc(SCc2ccc([N+](=O)[O-])cc2)n1-c1ccccc1 | -13.1 | i | -0.38 | i | -7.71* | i
CCOc1ccc2[nH]c3c(=O)n(CCc4ccc(OC)cc4)cnc3c2c1 | -6.1 | i | -0.0356 | i | i | i
CSc1ncccc1C(=O)N1CCCC(Nc2ccc(C)c(C)c2)C1 (stereo not given) | -2.9 | i | · | i | i | i
O=C(N/N=C/c1c(O)n(-c2ccc(Cl)cn2)c(=O)c2ccccc12)c1ccncc1 | -27.9 | i | i | i | -6.88* | 11*
Cc1ccc(NC(=O)c2ccccc2OCC(=O)c2ccccc2)cc1 | -9.0 | i | -0.0915 | i | i | i
